SMILES strings stand for the structures. Activity calls are given as the source filed them. No cut-off for these calls is given here.

In one test the test system is Cladosporium cucumerinum. Put plainly: Induction of growth of Cladosporium cucumerinum CCMI 206 at 100 ug by bioautographic TLC bioassay. The format is functional, organism-based. An outline of the steps:
(§1)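 Bioautography on developed TLC plates against the fungus C. cucumerinum strain CCMI 206, obtained from the CCMI culture collection. Procedure followed Homans and Fuchs.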
For `COc1cc2c(cc1O)[C@@H]1Oc3cc4c(cc3[C@@H]1CO2)OCO4`, the outcome was Active. Still for that read-out and setting: as for `COc1c(O)cc2c(c1OC)OC[C@H]1c3cc4c(cc3O[C@@H]21)OCO4`, the entry is “Active”.

For another test, the system named is Cladosporium cucumerinum. Description: Antifungal activity against Cladosporium cucumerinum CCMI 206 at 100 ug by bioautographic TLC bioassay. The test is classed as functional, organism-based. The essentials:
as §1
Turning to `CC(C)=CCc1c(O)cc2occ(-c3ccc4c(c3)C=CC(C)(C)O4)c(=O)c2c1O`, the outcome was inactive.

For `CC1(C)C=Cc2c(cc(O)c3c(=O)cc(-c4ccc(O)cc4)oc23)O1`, the result was inactive. Same read-out and setting: as for `CC1(C)C=Cc2cc(-c3coc4cc5c(c(O)c4c3=O)CC(C(C)(C)O)O5)ccc2O1` (configuration not stated), the entry is “inactive”; as for `CC1(C)C=Cc2c(cc3occ(-c4ccc(O)cc4)c(=O)c3c2O)O1`, “inactive”. The same measure, in the same setting: next, `COc1cc(O)c2c(=O)c(-c3ccc(O)c(CC=C(C)C)c3)coc2c1CC=C(C)C`: “Active”; `COc1cc2c(cc1C1COc3cc(O)ccc3C1=O)OCO2` (configuration not stated): “Active”. Still for that read-out and setting: as for `CC1(C)C=Cc2cc(-c3coc4cc5oc(C(C)(C)O)cc5c(O)c4c3=O)ccc2O1`, the entry is “inactive”; as for `COc1cc2c(cc1OC)[C@@H]1Oc3cc4c(cc3[C@@H]1CO2)OCO4`, “Active”. With `CC(C)=CCc1cc(-c2coc3cc(O)c(CC=C(C)C)c(O)c3c2=O)ccc1O`, the result was inactive.

For `CC1(C)C=Cc2c(ccc(-c3coc4cc(O)cc(O)c4c3=O)c2O)O1`, the outcome was Active.

Source of the values: ChEMBL document CHEMBL1159317, “Flavonoids from Ulex airensis and Ulex europaeus ssp. europaeus” (J Nat Prod, 2002).
